This is an account of results in ChEMBL document CHEMBL3112490, “Ionic liquid mediated synthesis of mono- and bis-spirooxindole-hexahydropyrrolidines as cholinesterase inhibitors and their molecular docking studies” (Bioorg Med Chem, 2014).

As usually defined, the IC50 is the concentration needed to halve the response being measured. A low value points to inhibition by little substance. Usually Ki stands for the equilibrium dissociation constant of an inhibitor or competing ligand from its target. A high value points to a looser hold on the target.

Assay [1] in a line: Selectivity index, ratio of IC50 for AChE (unknown origin) to IC50 for equine serum BChE.
In assay [2] the target is T1, Cholinesterase (Equus caballus, UniProt P81908). Briefly: Inhibition of equine serum BChE using S-butyrylthiocholine chloride as substrate preincubated for 15 mins followed by substrate addition by Ellman's method. The procedure, abridged: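 Modified Ellman assay with equine serum BChE in 0.1 M sodium phosphate, pH 8. Enzyme preincubated with sample (DMSO, 1% final) for 15 min at 25 °C. DTNB (10 mM stock) then added, followed by S-butyrylthiocholine chloride (14 mM stock). Triplicates, blank-corrected; % inhibition calculated relative to control.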
In general terms: Ellman's reagent forms a yellow product with free thiols.

The nature of assay [3]: Selectivity ratio of IC50 for equine serum BChE to IC50 for AChE (unknown origin).
For assay [4], the target named is T2, Acetylcholinesterase (Homo sapiens, UniProt P22303). The experiment in a line: Inhibition of AChE (unknown origin) using acetylthiocholine iodide as substrate preincubated for 15 mins followed by substrate addition by Ellman's method.
The target of assay [5] is T2, Acetylcholinesterase. The experiment in a line: Competitive inhibition of AChE (unknown origin) using acetylthiocholine iodide as substrate by Dixon plot analysis. The procedure, abridged:
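Ellman kinetics on AChE, added as a 0.09 units/mL solution, in pH 8 phosphate buffer with a 15 min 25 °C preincubation. Inhibitor at 0, 0.70 and 1.40 µM; acetylthiocholine iodide at 1, 2, 4 and 8 mM; DTNB detection at 412 nm. Mode, Km and Vmax from Lineweaver–Burk plots; Ki from Dixon plot.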

Assay [6] concerns the target T1, Cholinesterase. The experiment in a line: Mixed-type inhibition of equine serum BChE using S-butyrylthiocholine chloride as substrate by Dixon plot analysis. The procedure, abridged:
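Equine serum BChE run in the same Ellman kinetic format, pH 8, with a 15 min 25 °C preincubation. Inhibitor at 0, 0.90 and 1.81 µM; S-butyrylthiocholine chloride at 1, 2, 4 and 8 mM; read at 412 nm. Inhibition mode, Km and Vmax taken from Lineweaver–Burk plots; Ki from Dixon plot.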

T1 sequence (P81908 whole entry): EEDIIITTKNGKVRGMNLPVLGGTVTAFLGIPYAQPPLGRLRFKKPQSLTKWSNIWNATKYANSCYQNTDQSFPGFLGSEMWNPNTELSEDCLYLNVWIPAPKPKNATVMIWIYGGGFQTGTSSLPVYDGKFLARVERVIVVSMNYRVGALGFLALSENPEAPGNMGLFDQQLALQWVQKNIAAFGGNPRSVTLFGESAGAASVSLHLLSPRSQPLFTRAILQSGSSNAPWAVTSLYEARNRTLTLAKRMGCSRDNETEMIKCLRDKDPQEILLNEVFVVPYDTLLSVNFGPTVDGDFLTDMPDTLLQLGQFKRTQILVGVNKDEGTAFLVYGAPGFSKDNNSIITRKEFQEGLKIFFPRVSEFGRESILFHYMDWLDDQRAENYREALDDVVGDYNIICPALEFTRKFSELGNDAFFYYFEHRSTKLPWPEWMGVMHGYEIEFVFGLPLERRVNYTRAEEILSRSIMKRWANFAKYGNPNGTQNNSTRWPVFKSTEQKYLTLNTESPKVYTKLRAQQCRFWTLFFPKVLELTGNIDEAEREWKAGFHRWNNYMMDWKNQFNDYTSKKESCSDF
T2 sequence (P22303 whole entry): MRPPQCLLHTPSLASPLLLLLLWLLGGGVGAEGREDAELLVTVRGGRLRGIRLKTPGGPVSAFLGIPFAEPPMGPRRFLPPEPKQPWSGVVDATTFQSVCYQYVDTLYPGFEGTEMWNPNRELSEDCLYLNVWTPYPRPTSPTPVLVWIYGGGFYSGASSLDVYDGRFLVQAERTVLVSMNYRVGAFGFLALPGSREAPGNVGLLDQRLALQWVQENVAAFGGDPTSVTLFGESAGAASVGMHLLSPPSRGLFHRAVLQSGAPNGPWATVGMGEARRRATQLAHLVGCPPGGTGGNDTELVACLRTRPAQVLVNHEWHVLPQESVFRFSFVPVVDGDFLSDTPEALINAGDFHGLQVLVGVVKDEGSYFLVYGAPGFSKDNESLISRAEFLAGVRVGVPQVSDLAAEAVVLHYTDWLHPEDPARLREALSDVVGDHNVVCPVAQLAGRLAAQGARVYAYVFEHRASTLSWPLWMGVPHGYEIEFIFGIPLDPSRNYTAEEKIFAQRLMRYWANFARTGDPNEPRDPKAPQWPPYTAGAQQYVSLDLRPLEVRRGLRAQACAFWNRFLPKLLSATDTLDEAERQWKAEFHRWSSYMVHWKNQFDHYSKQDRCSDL

For `COc1ccccc1/C=C1\CN(C(=O)[C@@H]2CCN(C)[C@]23C(=O)Nc2ccccc23)C[C@]2(C1=O)[C@H](c1ccccc1OC)CN(C)[C@]21C(=O)Nc2ccccc21` (racemic), the Ratio IC50 in assay [1] came out at 0.45; in assay [3], 2.2. The IC50 at Cholinesterase [2] was found to be 10.4 µM; on Acetylcholinesterase [4] it was 4.73 µM.

As for `CN1CC[C@@H](C(=O)N2C/C(=C\c3ccccc3Cl)C(=O)[C@@]3(C2)[C@H](c2ccccc2Cl)CN(C)[C@]32C(=O)Nc3ccccc32)[C@@]12C(=O)Nc1ccccc12` (racemic), the results for the Ratio IC50 in assay [1] and in assay [3] were 0.55 and 1.81, respectively. Further, the half-maximal inhibitory concentration (IC50) came to 9.38 µM on Cholinesterase [2] and 5.19 µM against Acetylcholinesterase [4].

For `CN1CC[C@@H](C(=O)N2C/C(=C\c3ccccc3F)C(=O)[C@@]3(C2)[C@H](c2ccccc2F)CN(C)[C@]32C(=O)Nc3ccccc32)[C@@]12C(=O)Nc1ccccc12` (racemic), the values for the Ratio IC50 in assay [1] and in assay [3] were 0.83 and 1.2, respectively. The IC50 at Cholinesterase [2] is 7.44 µM; against Acetylcholinesterase [4], 6.18 µM.

For `CN1CC[C@@H](C(=O)N2C/C(=C\c3cccc([N+](=O)[O-])c3)C(=O)[C@@]3(C2)[C@H](c2cccc([N+](=O)[O-])c2)CN(C)[C@]32C(=O)Nc3ccccc32)[C@@]12C(=O)Nc1ccccc12` (racemic), the Ratio IC50 was 0.2 in assay [1] and 5 in assay [3]. The half-inhibitory concentration (IC50) at Cholinesterase [2] was 12.3 µM; against Acetylcholinesterase [4], 2.47 µM.

Take `CN1CC[C@@H](C(=O)N2C/C(=C\c3ccc(Cl)cc3Cl)C(=O)[C@@]3(C2)[C@H](c2ccc(Cl)cc2Cl)CN(C)[C@]32C(=O)Nc3ccccc32)[C@@]12C(=O)Nc1ccccc12` (racemic): the Ratio IC50 turned out to be 0.25 in assay [1] and 4.05 in assay [3]. Also, the figures for the IC50 against Cholinesterase [2] and on Acetylcholinesterase [4] were 17.9 µM and 4.42 µM, respectively.

As for `Cc1ccc(/C=C2\CN(C(=O)[C@@H]3CCN(C)[C@]34C(=O)Nc3ccccc34)C[C@]3(C2=O)[C@H](c2ccc(C)cc2)CN(C)[C@]32C(=O)Nc3ccccc32)cc1` (racemic), the Ratio IC50 stood at 0.68 in assay [1] and 1.47 in assay [3]. The 50% inhibitory concentration (IC50) at Cholinesterase [2] was found to be 11.3 µM; against Acetylcholinesterase [4] it was 7.67 µM.

Take `CN1CC[C@@H](C(=O)N2C/C(=C\c3ccc(Cl)cc3)C(=O)[C@@]3(C2)[C@H](c2ccc(Cl)cc2)CN(C)[C@]32C(=O)Nc3ccccc32)[C@@]12C(=O)Nc1ccccc12` (racemic): the values for the Ratio IC50 in assay [1] and in assay [3] were 0.65 and 1.54, respectively. Besides, the results for the concentration for half-maximal inhibition (IC50) on Cholinesterase [2] and against Acetylcholinesterase [4] were 9.44 µM and 6.14 µM, respectively.

As for `CN1CC[C@@H](C(=O)N2C/C(=C\c3ccc(F)cc3)C(=O)[C@@]3(C2)[C@H](c2ccc(F)cc2)CN(C)[C@]32C(=O)Nc3ccccc32)[C@@]12C(=O)Nc1ccccc12` (racemic), the Ratio IC50 in assay [1] is 0.3; in assay [3] it was 3.33. In addition, the IC50 against Cholinesterase [2] was 7.82 µM; against Acetylcholinesterase [4], 2.35 µM. On Acetylcholinesterase [5], this molecule displayed an inhibition constant Ki of 2.01 µM.

Regarding `CN1CC[C@@H](C(=O)N2C/C(=C\c3cccc4ccccc34)C(=O)[C@@]3(C2)[C@H](c2cccc4ccccc24)CN(C)[C@]32C(=O)Nc3ccccc32)[C@@]12C(=O)Nc1ccccc12` (racemic), the Ratio IC50 in assay [1] amounted to 0.26; in assay [3], 3.88. Moreover, the values for the IC50 on Cholinesterase [2] and on Acetylcholinesterase [4] were 19.1 µM and 4.93 µM, respectively.

As to `C=CC(=O)N1C/C(=C\c2ccccc2)C(=O)[C@@]2(C1)[C@H](c1ccccc1)CN(C)[C@]21C(=O)Nc2ccccc21` (racemic), the Ratio IC50 in assay [1] was 1.16; in assay [3], 0.86. The results for the half-inhibitory concentration (IC50) against Cholinesterase [2] and against Acetylcholinesterase [4] were 7.52 µM and 8.74 µM, respectively.

Consider `C=CC(=O)N1C/C(=C\c2ccccc2C)C(=O)[C@@]2(C1)[C@H](c1ccccc1C)CN(C)[C@]21C(=O)Nc2ccccc21` (racemic), for which the Ratio IC50 in assay [1] was determined as 1.03; in assay [3], 0.97. Also, the IC50 against Cholinesterase [2] is 3.86 µM; against Acetylcholinesterase [4], 3.97 µM.

On to `C=CC(=O)N1C/C(=C\c2ccccc2OC)C(=O)[C@@]2(C1)[C@H](c1ccccc1OC)CN(C)[C@]21C(=O)Nc2ccccc21` (racemic), for which the Ratio IC50 in assay [1] is 0.97; in assay [3] it was 1.03. The IC50 against Cholinesterase [2] was found to be 4.22 µM; against Acetylcholinesterase [4], 4.1 µM.

`C=CC(=O)N1C/C(=C\c2ccccc2Cl)C(=O)[C@@]2(C1)[C@H](c1ccccc1Cl)CN(C)[C@]21C(=O)Nc2ccccc21` (racemic): the Ratio IC50 in assay [1] was found to be 1.22; in assay [3], 0.82. Further, the half-maximal inhibitory concentration (IC50) on Cholinesterase [2] was determined as 4.2 µM; at Acetylcholinesterase [4] it was 5.12 µM.

`C=CC(=O)N1C/C(=C\c2ccccc2F)C(=O)[C@@]2(C1)[C@H](c1ccccc1F)CN(C)[C@]21C(=O)Nc2ccccc21` (racemic): the Ratio IC50 in assay [1] amounted to 2.14; in assay [3], 0.47. The values for the concentration for half-maximal inhibition (IC50) against Cholinesterase [2] and against Acetylcholinesterase [4] were 3.21 µM and 6.88 µM, respectively. Further, the Ki at Cholinesterase [6] is 6.76 µM.

As to `C=CC(=O)N1C/C(=C\c2cccc([N+](=O)[O-])c2)C(=O)[C@@]2(C1)[C@H](c1cccc([N+](=O)[O-])c1)CN(C)[C@]21C(=O)Nc2ccccc21` (racemic), the Ratio IC50 was found to be 0.69 in assay [1] and 1.45 in assay [3]. Besides, the values for the concentration for half-maximal inhibition (IC50) against Cholinesterase [2] and on Acetylcholinesterase [4] were 7.74 µM and 5.34 µM, respectively.

For `C=CC(=O)N1C/C(=C\c2ccc(Cl)cc2Cl)C(=O)[C@@]2(C1)[C@H](c1ccc(Cl)cc1Cl)CN(C)[C@]21C(=O)Nc2ccccc21` (racemic), the Ratio IC50 in assay [1] amounted to 1.15; in assay [3], 0.87. Also, the IC50 against Cholinesterase [2] turned out to be 5.32 µM; against Acetylcholinesterase [4], 6.14 µM.

Consider `C=CC(=O)N1C/C(=C\c2ccc(C)cc2)C(=O)[C@@]2(C1)[C@H](c1ccc(C)cc1)CN(C)[C@]21C(=O)Nc2ccccc21` (racemic), for which the Ratio IC50 in assay [1] was found to be 0.81; in assay [3], 1.24. The IC50 against Cholinesterase [2] was found to be 9.28 µM; against Acetylcholinesterase [4] it was 7.49 µM.

With `C=CC(=O)N1C/C(=C\c2ccc(Cl)cc2)C(=O)[C@@]2(C1)[C@H](c1ccc(Cl)cc1)CN(C)[C@]21C(=O)Nc2ccccc21` (racemic), the Ratio IC50 in assay [1] came out at 1.24; in assay [3] it was 0.81. Moreover, the IC50 is 6.77 µM at Cholinesterase [2] and 8.4 µM on Acetylcholinesterase [4].

`C=CC(=O)N1C/C(=C\c2ccc(F)cc2)C(=O)[C@@]2(C1)[C@H](c1ccc(F)cc1)CN(C)[C@]21C(=O)Nc2ccccc21` (racemic): the values for the Ratio IC50 in assay [1] and in assay [3] were 2.3 and 0.43, respectively. For the same molecule, the values for the IC50 against Cholinesterase [2] and against Acetylcholinesterase [4] were 3.39 µM and 7.8 µM, respectively.

Regarding `C=CC(=O)N1C/C(=C\c2cccc3ccccc23)C(=O)[C@@]2(C1)[C@H](c1cccc3ccccc13)CN(C)[C@]21C(=O)Nc2ccccc21` (racemic), the values for the Ratio IC50 in assay [1] and in assay [3] were 0.86 and 1.17, respectively. In addition, the IC50 against Cholinesterase [2] is 8.85 µM; against Acetylcholinesterase [4], 7.59 µM.

`CN1CC[C@@H](C(=O)N2C/C(=C\c3ccccc3)C(=O)[C@@]3(C2)[C@H](c2ccccc2)CN(C)[C@]32C(=O)Nc3ccccc32)[C@@]12C(=O)Nc1ccccc12` (racemic): the figures for the Ratio IC50 in assay [1] and in assay [3] were 0.28 and 3.55, respectively. Also, the figures for the 50% inhibitory concentration (IC50) on Cholinesterase [2] and on Acetylcholinesterase [4] were 9.34 µM and 2.63 µM, respectively.

For the molecule `Cc1ccccc1/C=C1\CN(C(=O)[C@@H]2CCN(C)[C@]23C(=O)Nc2ccccc23)C[C@]2(C1=O)[C@H](c1ccccc1C)CN(C)[C@]21C(=O)Nc2ccccc21` (racemic), the figures for the Ratio IC50 in assay [1] and in assay [3] were 0.75 and 1.33, respectively. In addition, the half-maximal inhibitory concentration (IC50) at Cholinesterase [2] turned out to be 12.5 µM; at Acetylcholinesterase [4], 9.43 µM.
